Screening results as filed in PubChem BioAssay.
This is a sample that favours compounds with a hit; in the whole collection about 2.8% have one here.
EP2 modulator – EP2 receptor (human) modulation. P43116. EP2-expressing cells, cAMP HTRF FRET, PGE2 co-stimulation. induction, % at 25 µM. 260,000 compounds, 0.83% hits. AID 940;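 active = compounds whose cAMP rise, as percent of the full-agonist control response, exceeds 60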;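 note: rat C6 glioma line stably carrying human EP2 under a CMV promoter; the protocol text gives 20 µM as final concentration; 100% = response of wells given 1 µM PGE2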
NPY-Y1 antag – NPY-Y1 (human) receptor antagonism | inhibition, % at 3.6 µM | 200,000 compounds, 1% hits | AID 1040 | HEK293-CNG Y1 cells, membrane potential fluorescence; NPY at EC95, then isoproterenol | P25929;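 active = inhibition above the campaign mean inhibition of all tested compounds plus 3 SD, cut at about 20% in these data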;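 note: 0% = DMSO wells given NPY plus isoproterenol and 100% = isoproterenol alone without NPY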
Target sequence (P25929 whole entry, looked up): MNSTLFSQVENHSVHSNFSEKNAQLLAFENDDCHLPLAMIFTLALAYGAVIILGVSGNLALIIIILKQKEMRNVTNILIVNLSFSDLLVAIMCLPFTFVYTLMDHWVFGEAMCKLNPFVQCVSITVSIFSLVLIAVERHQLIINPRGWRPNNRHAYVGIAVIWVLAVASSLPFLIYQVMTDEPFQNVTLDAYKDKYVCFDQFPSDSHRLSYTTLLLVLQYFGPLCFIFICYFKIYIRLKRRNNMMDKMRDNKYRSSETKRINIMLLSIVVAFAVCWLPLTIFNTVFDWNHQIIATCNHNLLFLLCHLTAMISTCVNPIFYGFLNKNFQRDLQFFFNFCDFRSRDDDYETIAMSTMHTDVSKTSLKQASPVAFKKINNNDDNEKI
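material = HEK293 cells with Y1 receptor plus CNG channel | also added = NPY 25 nM then isoproterenol 1 µM plus Ro 20-1724 25 µM | schedule = dye 3 h, compound 60 min room temperature, stimulation 45 min | measured by = membrane potential fluorescence | benchmarks = high control isoproterenol alone, low control NPY with isoproterenol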
NPY-Y2 PAM-ag – potentiates or activates human NPY-Y2 receptor. P49146. activation, % at 3.6 µM. 220,000 compounds, 0.45% hits. cells expressing NPY-Y2, potentiator/agonist read-out; in the data active = activation above about 27%;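 note: cells stimulated with NPY near EC25 plus isoproterenol at EC100; 0% = vehicle plus submaximal agonist and 100% = vehicle plus saturating agonist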
Target sequence (P49146 whole entry, looked up): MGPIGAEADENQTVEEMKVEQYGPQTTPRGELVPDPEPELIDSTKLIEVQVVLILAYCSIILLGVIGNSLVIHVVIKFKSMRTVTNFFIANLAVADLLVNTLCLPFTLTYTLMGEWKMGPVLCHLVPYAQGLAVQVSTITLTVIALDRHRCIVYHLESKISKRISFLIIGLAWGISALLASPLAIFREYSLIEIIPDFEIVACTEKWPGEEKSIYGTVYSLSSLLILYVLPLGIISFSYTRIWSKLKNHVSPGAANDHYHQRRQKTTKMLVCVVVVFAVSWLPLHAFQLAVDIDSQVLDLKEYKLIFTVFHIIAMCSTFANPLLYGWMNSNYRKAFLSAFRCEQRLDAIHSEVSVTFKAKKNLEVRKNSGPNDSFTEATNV
NPY1 pot ag – potentiators or agonists of human neuropeptide Y receptor Y1 | P25929 | NPY-Y1 expressing cells, potentiator/agonist activation | activation, % at 3.6 µM | 220,000 compounds, 0.37% hits | AID 1304; in the data active = activation above about 33%, passing the limit was not always enough;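 note: cells stimulated with NPY at EC10 then isoproterenol at EC100; 0% = low agonist plus stimulus and 100% = saturating agonist plus stimulus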
PGE2 EP2 inh – inhibitors of human EP2 prostaglandin E2 receptor; P43116; C6 glioma cells expressing human EP2, cAMP TR-FRET; cells stimulated with saturating PGE2; inhibition, % at 25 µM; 260,000 compounds, 0.52% hits; AID 1422;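 active = percent inhibition above 40 after rounding to a whole number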;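 note: rat C6 glioma host cells with rolipram phosphodiesterase inhibitor present; the protocol text gives 20 µM as final concentration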
NPY-Y2 antag – NPY-Y2 (human) receptor antagonism | P49146 | NPY-Y2 expressing cells, antagonist mode | inhibition, % at 2.7 µM | 140,000 compounds, 0.99% hits; in the data active = inhibition above about 17%;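 note: 0% = vehicle with agonist challenge and 100% = reference antagonist with challenge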
NPY-Y1 pot conf – human NPY-Y1 potentiation or agonism, confirmation; shares compounds with NPY1 pot ag; cell-based NPY-Y1 potentiator/agonist assay; activation, % at 3.6 µM; 280 compounds, 20% hits; AID 1546; in the data active = activation above about 45%;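 note: cells challenged with NPY at its EC10 plus isoproterenol stimulus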
NPY-Y2 counter – potentiates or activates NPY-Y2, counter-screen for NPY-Y1 hits | activation, % at 3.6 µM | shares compounds with NPY1 pot ag | 280 compounds, 20% hits | AID 1649 | HEK293-CNG cells, membrane-potential fluorescence (FLIPR), 1536-well; in the data active = activation above about 33%
NPY-Y1 ag – counter-screen for NPY-Y1 potentiators: agonists of human NPY-Y1 | shares compounds with NPY1 pot ag | 280 compounds, 50% hits | HEK293 Y1-CNGC, membrane potential fluorescence, agonist mode | activation, % at 3.6 µM;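 active = percent activation above the mean of DMSO-only control wells plus 3 SD of those wells, cut at about 18% in these data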;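 note: cells challenged with isoproterenol plus Ro 20-1724 with no NPY in test wells; Y1 agonism lowers isoproterenol-driven cAMP and reduces probe fluorescence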
NPY-Y2 ag – activates human NPY-Y2, counter-screen for NPY-Y1 hits. shares compounds with NPY1 pot ag. HEK293 Y2-CNGC, membrane potential fluorescence, agonist mode. activation, % at 3.6 µM. 280 compounds, 67% hits;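 active = activation above the solvent-only control wells' mean plus 3 SD, cut at about 11% in these data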;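 note: 0% = DMSO with isoproterenol and 100% = 40 nM NPY maximal response; agonism lowers cAMP so well fluorescence drops in active wells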
CNGC inh 2 – blocks cyclic nucleotide gated channel in NPY-Y1 counter-screen; shares compounds with NPY1 pot ag; HEK293-CNG parental, isoproterenol cAMP, membrane potential fluorescence; inhibition, % at 3.6 µM; 280 compounds, 42% hits; AID 1704;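 active = inhibition above the mean of stimulated solvent-only control wells plus 3 SD, cut at about 22% in these data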;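 note: 0% = isoproterenol-stimulated DMSO wells and 100% = unstimulated DMSO wells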
Starred values were filed as active, the others as inactive; . = no result shown.

SMILES | EP2 modulator | NPY-Y1 antag | NPY-Y2 PAM-ag | NPY1 pot ag | PGE2 EP2 inh | NPY-Y2 antag | NPY-Y1 pot conf | NPY-Y2 counter | NPY-Y1 ag | NPY-Y2 ag | CNGC inh 2
O=S(=O)(c1ccc(Cl)cc1)N1CCC(O)(CN2CCN(Cc3ccccc3)CC2)CC1 | -14 | 2 | -2 | 3 | 5 | . | . | . | . | . | .
CC(C)OCCCNC(=O)C1CCCN(S(=O)(=O)c2ccc(Cl)cc2)C1 (configuration not stated) | -7 | . | . | . | 7 | . | . | . | . | . | .
COC(=O)CSc1nc(-c2ccccc2)cc(C(F)(F)F)n1 | 28 | . | . | . | 12 | . | . | . | . | . | .
N#Cc1c(-n2cccc2/C=N/O)sc2c1CCCC2 | 4 | 4 | 15 | 44* | 6 | 3 | 2 | -2 | -2 | 3 | -2
CCOc1ccc(C(=O)Nc2ccc(N3CCN(C)CC3)cc2)cc1Br | 29 | 0 | 26 | 37* | 13 | 1 | 28 | 19 | 23* | 22* | 26*
CCC(=O)N1CCc2cc(C(O)CN3CCC(O)(c4cccc(C)c4)CC3)ccc21 (configuration not stated) | -16 | . | . | . | 6 | . | . | . | . | . | .
CCOc1ccc(C(=O)Nc2ccc(N3CCN(S(C)(=O)=O)CC3)cc2)cc1Cl | -7 | . | . | . | 13 | . | . | . | . | . | .
CC1(C)Cc2c(cnn2-c2ccccc2)-c2c1c1ccccc1n2CC(O)CBr (configuration not stated) | 9 | -14 | 13 | 50* | 7 | -3 | 25 | 13 | 12 | 12* | 14
Cc1cc(C(=O)CN2C(=O)NC(c3ccccc3)(c3ccccc3)C2=O)c(C)n1Cc1ccccc1 | 27 | -3 | 1 | -14 | 6 | -1 | . | . | . | . | .
COc1ccc(-c2nc(CN3CCCC(C(=O)NC4CCCC4)C3)c(C)o2)cc1 (configuration not stated) | -12 | 0 | -12 | 59* | 9 | 2 | -5 | -1 | -3 | 8 | -1
CC(C)(C)NC(=O)CN(C(=O)c1snc(C(N)=O)c1N)c1cccc(C(F)(F)F)c1 | -6 | . | . | . | 12 | . | . | . | . | . | .
CC1OC(Nc2ccc(N=Nc3ccccc3)cc2)C(O)C(O)C1O (configuration not stated) | -58 | -9 | 16 | 38* | 5 | . | 33 | 24 | 27* | 37* | 16
CCc1ccc2[nH]c(=O)c(CN(Cc3ccco3)S(=O)(=O)c3ccccc3C(=O)OC)cc2c1 | -18 | . | . | . | 7 | . | . | . | . | . | .
Cc1ccc2c(c1)cc(C)c1nn(CC(=O)NC3CCCC3)c(=O)n12 | -8 | . | . | . | 0 | . | . | . | . | . | .
Cc1ccc(C)c2nc(SCC(=O)c3ccc4c(c3)OCCO4)c(C#N)cc12 | -20 | . | . | . | 8 | . | . | . | . | . | .
COC(=O)c1sc(-c2ccc(C(C)(C)C)cc2)cc1NC(=O)c1ccccc1C(=O)O | -58 | . | 20 | 63* | 16 | . | 46* | 31 | 39* | 12* | 24*
N#Cc1c(N2C(=O)C3C4C=CC(C4)C3C2=O)sc2c1CCC2 (configuration not stated) | 19 | 3 | -1 | 1 | 14 | -1 | . | . | . | . | .
Cc1ccc(OCC(=O)OCCN2C(=O)c3ccccc3C2=O)cc1C | 13 | 1 | -12 | -21 | 8 | 6 | . | . | . | . | .
Cc1ccc(-c2nnn(CC(=O)NC(C)C)n2)cc1 | -6 | . | . | . | 11 | . | . | . | . | . | .
Cc1[nH]n(-c2ccc([N+](=O)[O-])cc2)c(=O)c1C=NCCN1CCN(C(=O)c2cccc(F)c2)CC1 | -30 | -3 | 6 | 47* | 23 | 2 | 15 | 5 | 11 | 2 | 7
CCOCCCNC(=O)c1ccc(CN2CCOCC2)cc1 | -4 | . | . | . | 12 | . | . | . | . | . | .
Cc1ccc2[nH]c(=O)c(CN(CCc3ccccc3)S(=O)(=O)c3cccc4nsnc34)cc2c1 | -10 | . | . | . | 7 | . | . | . | . | . | .
Cc1cccc(NC(=O)CN2CCC(c3nc4ccccc4s3)CC2)c1C | -127 | . | . | . | 14 | . | . | . | . | . | .
O=C(CN1C(=O)NC(c2ccccc2)(c2ccccc2)C1=O)c1c[nH]c2ccccc12 | 5 | -8 | 28 | 40* | 4 | . | 36 | 28 | 34* | 21* | 29*
OC(CNC1CCCC1)COc1ccc(-c2ccccc2)cc1 (configuration not stated) | 1 | 6 | -19 | -15 | 10 | . | . | . | . | . | .
SMILES | EP2 modulator | NPY-Y1 antag | NPY-Y2 PAM-ag | NPY1 pot ag | PGE2 EP2 inh | NPY-Y2 antag | NPY-Y1 pot conf | NPY-Y2 counter | NPY-Y1 ag | NPY-Y2 ag | CNGC inh 2
CC(C)c1ccc2oc(-c3ccc(NC(=O)c4ncn[nH]4)cc3)nc2c1 | -54 | -3 | -4 | 16 | 16 | -1 | . | . | . | . | .
CCCn1nc([N+](=O)[O-])c(C(C#N)c2nc3ccccc3s2)c(Cl)c1=O (configuration not stated) | -19 | -7 | 27 | 59* | 7 | 4 | 20 | 21 | 17 | 32* | 17
COc1cc(/C=C2\SC(=S)N(N3CCOCC3)C2=O)ccc1O | -2 | . | -4 | 48* | 2 | . | 18 | 10 | 13 | 10.0* | 10
Cc1ccc(NC(=O)N(C2=NCC(C)S2)c2ccccc2)cc1 (configuration not stated) | . | 10 | 6 | 0 | 4 | 3 | . | . | . | . | .
CCOCCOC(=O)COc1ccc(N2C(=O)c3ccccc3C2=O)cc1 | 32 | -3 | 11 | 44* | 6 | 2 | 83* | 55* | 63* | 44* | 80*
O=C(Cn1ncc2ccccc2c1=O)N1CCC(c2ccncc2)CC1 | -72 | . | . | . | 7 | . | . | . | . | . | .
COCCN=c1scc(-c2cccs2)n1/N=C/c1ccc(O)c(O)c1O | 9 | -3 | 32 | 54* | 19 | 0 | 32 | 20 | 29* | 9 | 20
OC(CNC1Cc2ccccc2C1)COc1ccc(Cl)cc1 (configuration not stated) | 4 | . | 23 | 45* | 5 | . | -4 | 6 | 17* | 16* | -11
COc1ccc(-n2nc3ccc(NS(C)(=O)=O)cc3n2)cc1Cl | 5 | 3 | 20 | 42* | 12 | 0 | 43 | 8 | 46* | 16* | 17
Cc1cccc(Nc2nc(N)c([N+](=O)[O-])c(NCc3ccccc3)n2)c1 | 76* | . | 34 | 50* | 11 | . | 48* | 32 | 33* | 31* | 45*
Cc1ccc(O)c(N=Nc2ccc(S(=O)(=O)N3CCCC3)cc2)c1 | -14 | . | 35 | 45* | 8 | . | 45* | 32 | 30* | 42* | 27*
